Experimental data taken from ChEMBL document CHEMBL4346654 (Eur J Med Chem, 2019).
Values after ≈ are worked out from the molar mass of the structure shown.

Experiments:
Type in all cases: functional
Staphylococcus aureus [1] = test: Antibacterial activity against MLS-resistant Staphylococcus aureus PU 32 expressing inducible ermA gene assessed as reduction in microbial growth by CLSI based two-fold broth dilution method
Streptococcus pneumoniae [2] = test: Antibacterial activity against erythromycin-susceptible Streptococcus pneumoniae ATCC49619 assessed as reduction in microbial growth by CLSI based two-fold broth dilution method
Streptococcus pneumoniae [3] = test: Bactericidal activity against erythromycin-susceptible Streptococcus pneumoniae ATCC49619 pretreated followed by subculture in absence of compound measured after 24 hrs
Method in brief: (§1)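 Isolates were identified by 16S rDNA sequencing. MIC was determined by CLSI-recommended two-fold broth dilution. For MBC, samples from 1–8 fold MIC were transferred to culture medium and subcultured for 24 h without antibiotic.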

Haemophilus influenzae [4] = test: Antibacterial activity against azithromycin-susceptible Haemophilus influenzae ATCC 49247 assessed as reduction in microbial growth by CLSI based two-fold broth dilution method
Streptococcus pneumoniae [5] = test: Selectivity ratio of MBC to MIC for erythromycin-susceptible Streptococcus pneumoniae ATCC49619; method in brief: as §1
Streptococcus pneumoniae [6] = test: Antibacterial activity against Streptococcus pneumoniae 07P390 expressing constitutive ermB gene assessed as reduction in microbial growth by CLSI based two-fold broth dilution method
Streptococcus pneumoniae [7] = test: Antibacterial activity against penicillin-susceptible Streptococcus pneumoniae PU 09 expressing mef gene assessed as reduction in microbial growth by CLSI based two-fold broth dilution method
Streptococcus pneumoniae [8] = test: Bactericidal activity against penicillin-susceptible Streptococcus pneumoniae PU 09 expressing mef gene pretreated followed by subculture in absence of compound measured after 24 hrs; method in brief: as §1
Streptococcus pneumoniae [9] = test: Selectivity ratio of MBC to MIC for penicillin-susceptible Streptococcus pneumoniae PU 09 expressing mef gene; method in brief: as §1
Streptococcus pneumoniae [10] = test: Bactericidal activity against Streptococcus pneumoniae 07P390 expressing constitutive ermB gene pretreated followed by subculture in absence of compound measured after 24 hrs; method in brief: as §1
Streptococcus pneumoniae [11] = test: Selectivity ratio of MBC to MIC for Streptococcus pneumoniae 07P390 expressing constitutive ermB gene; method in brief: as §1
Haemophilus influenzae [12] = test: Bactericidal activity against azithromycin-susceptible Haemophilus influenzae ATCC 49247 pretreated followed by subculture in absence of compound measured after 24 hrs; method in brief: as §1
Haemophilus influenzae [13] = test: Selectivity ratio of MBC to MIC for azithromycin-susceptible Haemophilus influenzae ATCC 49247; method in brief: as §1
Streptococcus pyogenes [14] = test: Antibacterial activity against MLS-resistant Streptococcus pyogenes 01-968 expressing inducible ermB gene assessed as reduction in microbial growth by CLSI based two-fold broth dilution method
Streptococcus pyogenes [15] = test: Bactericidal activity against MLS-resistant Streptococcus pyogenes 01-968 expressing inducible ermB gene pretreated followed by subculture in absence of compound measured after 24 hrs
Method in brief: (§2)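 MBC assay. Following MIC determination by CLSI standard two-fold broth dilution, samples at 1–8 fold MIC were transferred to fresh culture medium. They were subcultured for 24 h without antibiotic. Isolates were identified by 16S rDNA sequencing. S. aureus ATCC 29213 was used as a control strain.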

Streptococcus pyogenes [16] = test: Selectivity ratio of MBC to MIC for MLS-resistant Streptococcus pyogenes 01-968 expressing inducible ermB gene
Method in brief: (§3)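 MBC/MIC ratio. MIC was measured by CLSI standard two-fold broth dilution. MBC was measured by transferring samples at 1–8 fold MIC to culture medium and subculturing for 24 h without antibiotic. Isolates were identified by 16S rDNA sequencing.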

Staphylococcus aureus [17] = test: Bactericidal activity against MLS/methicillin-resistant Staphylococcus aureus PU 32 expressing inducible ermA gene pretreated followed by subculture in absence of compound measured after 24 hrs; method in brief: as §2
Staphylococcus aureus [18] = test: Selectivity ratio of MBC to MIC for MLS/methicillin-resistant Staphylococcus aureus PU 32 expressing inducible ermA gene; method in brief: as §3
Staphylococcus aureus [19] = test: Antibacterial activity against MLS-resistant Staphylococcus aureus PU 20 expressing constitutive ermC gene assessed as reduction in microbial growth by CLSI based two-fold broth dilution method
Staphylococcus aureus [20] = test: Bactericidal activity against MLS-resistant Staphylococcus aureus PU 20 expressing constitutive ermC gene pretreated followed by subculture in absence of compound measured after 24 hrs; method in brief: as §2

Compound	MIC (Staphylococcus aureus [1])	MIC (Streptococcus pneumoniae [2])	MBC (Streptococcus pneumoniae [3])	MIC (Haemophilus influenzae [4])	Selectivity ratio (Streptococcus pneumoniae [5])	MIC (Streptococcus pneumoniae [6])	MIC (Streptococcus pneumoniae [7])	MBC (Streptococcus pneumoniae [8])	Selectivity ratio (Streptococcus pneumoniae [9])	MBC (Streptococcus pneumoniae [10])	Selectivity ratio (Streptococcus pneumoniae [11])	MBC (Haemophilus influenzae [12])	Selectivity ratio (Haemophilus influenzae [13])	MIC (Streptococcus pyogenes [14])	MBC (Streptococcus pyogenes [15])	Selectivity ratio (Streptococcus pyogenes [16])	MBC (Staphylococcus aureus [17])	Selectivity ratio (Staphylococcus aureus [18])	MIC (Staphylococcus aureus [19])	MBC (Staphylococcus aureus [20])
CC[C@H]1OC(=O)[C@@](C)(F)C(=O)[C@H](C)[C@@H](O[C@@H]2O[C@H](C)C[C@H](N(C)C)[C@H]2O)[C@](C)(OC/C=C/c2cncc(C(N)=O)c2)C[C@@H](C)/C(=N\OC)[C@H](C)[C@H]2OC(=O)O[C@@]21C	0.125 µg/mL	0.062 µg/mL	0.125 µg/mL (≈ 0.155 µM)	4 µg/mL	2	0.5 µg/mL	2 µg/mL	8 µg/mL (≈ 9.91 µM)	4	4 µg/mL (≈ 4.96 µM)	8	8 µg/mL (≈ 9.91 µM)	2	0.031 µg/mL	> 0.25 µg/mL	>8	> 1 µg/mL	>8	> 256 µg/mL	–
CC[C@H]1OC(=O)[C@@](C)(F)C(=O)[C@H](C)[C@@H](O[C@@H]2O[C@H](C)C[C@H](N(C)C)[C@H]2O)[C@](C)(OC)C[C@@H](C)/C(=N\OC/C=C/c2ccc3[nH]cc(C(=O)O)c(=O)c3c2)[C@H](C)[C@H]2OC(=O)O[C@@]21C	2 µg/mL	0.125 µg/mL	0.125 µg/mL (≈ 0.143 µM)	32 µg/mL	1	4 µg/mL	2 µg/mL	4 µg/mL (≈ 4.58 µM)	2	16 µg/mL (≈ 18.3 µM)	4	32 µg/mL (≈ 36.6 µM)	1	0.016 µg/mL	> 0.125 µg/mL	>8	16 µg/mL (≈ 18.3 µM)	8	256 µg/mL	> 256 µg/mL
CC[C@H]1OC(=O)[C@@](C)(F)C(=O)[C@H](C)[C@@H](O[C@@H]2O[C@H](C)C[C@H](N(C)C)[C@H]2O)[C@](C)(OC/C=C/c2ccc3ncc(C(=O)O)cc3c2)C[C@@H](C)/C(=N\OC)[C@H](C)[C@H]2OC(=O)O[C@@]21C	0.062 µg/mL	0.031 µg/mL	0.062 µg/mL (≈ 0.0723 µM)	4 µg/mL	2	0.5 µg/mL	8 µg/mL	16 µg/mL (≈ 18.6 µM)	2	4 µg/mL (≈ 4.66 µM)	8	8 µg/mL (≈ 9.32 µM)	2	≤ 0.008 µg/mL	> 0.062 µg/mL	>8	0.5 µg/mL (≈ 0.583 µM)	8	> 256 µg/mL	–
CC[C@H]1OC(=O)[C@@](C)(F)C(=O)[C@H](C)[C@@H](O[C@@H]2O[C@H](C)C[C@H](N(C)C)[C@H]2O)[C@](C)(OC/C=C/c2cncc(C(=O)O)c2)C[C@@H](C)/C(=N\OC)[C@H](C)[C@H]2OC(=O)O[C@@]21C	2 µg/mL	0.25 µg/mL	0.5 µg/mL (≈ 0.619 µM)	8 µg/mL	2	1 µg/mL	32 µg/mL	> 32 µg/mL	–	4 µg/mL (≈ 4.95 µM)	4	8 µg/mL (≈ 9.9 µM)	1	0.125 µg/mL	> 1 µg/mL	>8	> 16 µg/mL	>8	> 256 µg/mL	–
CC[C@H]1OC(=O)[C@@](C)(F)C(=O)[C@H](C)[C@@H](O[C@@H]2O[C@H](C)C[C@H](N(C)C)[C@H]2O)[C@](C)(OC)C[C@@H](C)/C(=N\OC/C=C/c2ccc3[nH]ccc(=O)c3c2)[C@H](C)[C@H]2OC(=O)O[C@@]21C	1 µg/mL	0.125 µg/mL	0.5 µg/mL (≈ 0.602 µM)	16 µg/mL	4	16 µg/mL	4 µg/mL	8 µg/mL (≈ 9.64 µM)	2	32 µg/mL (≈ 38.6 µM)	2	32 µg/mL (≈ 38.6 µM)	2	0.062 µg/mL	> 0.5 µg/mL	>8	> 8 µg/mL	>8	256 µg/mL	> 256 µg/mL
CC[C@H]1OC(=O)[C@@](C)(F)C(=O)[C@H](C)[C@@H](O[C@@H]2O[C@H](C)C[C@H](N(C)C)[C@H]2O)[C@](C)(OC/C=C/c2ccc3[nH]cc(C(=O)O)c(=O)c3c2)C[C@@H](C)/C(=N\OC)[C@H](C)[C@H]2OC(=O)O[C@@]21C	0.5 µg/mL	0.062 µg/mL	0.062 µg/mL (≈ 0.0709 µM)	8 µg/mL	1	0.5 µg/mL	2 µg/mL	4 µg/mL (≈ 4.58 µM)	2	4 µg/mL (≈ 4.58 µM)	8	16 µg/mL (≈ 18.3 µM)	2	0.031 µg/mL	0.062 µg/mL (≈ 0.0709 µM)	2	2 µg/mL (≈ 2.29 µM)	4	> 256 µg/mL	–
CC[C@H]1OC(=O)[C@@](C)(F)C(=O)[C@H](C)[C@@H](O[C@@H]2O[C@H](C)C[C@H](N(C)C)[C@H]2O)[C@](C)(OC)C[C@@H](C)/C(=N\OC/C=C/c2cncc(O)c2)[C@H](C)[C@H]2OC(=O)O[C@@]21C	0.25 µg/mL	0.125 µg/mL	0.5 µg/mL (≈ 0.641 µM)	16 µg/mL	4	32 µg/mL	2 µg/mL	4 µg/mL (≈ 5.13 µM)	2	> 32 µg/mL	–	16 µg/mL (≈ 20.5 µM)	1	0.062 µg/mL	> 0.5 µg/mL	>8	> 2 µg/mL	>8	256 µg/mL	> 256 µg/mL
CC[C@H]1OC(=O)[C@@](C)(F)C(=O)[C@H](C)[C@@H](O[C@@H]2O[C@H](C)C[C@H](N(C)C)[C@H]2O)[C@](C)(OC)C[C@@H](C)/C(=N\OCC#Cc2cncc(C(=O)NC)c2)[C@H](C)[C@H]2OC(=O)O[C@@]21C	0.5 µg/mL	0.125 µg/mL	0.25 µg/mL (≈ 0.305 µM)	8 µg/mL	2	32 µg/mL	1 µg/mL	1 µg/mL (≈ 1.22 µM)	1	> 32 µg/mL	–	16 µg/mL (≈ 19.5 µM)	2	0.062 µg/mL	> 0.5 µg/mL	>8	> 4 µg/mL	>8	256 µg/mL	> 256 µg/mL
CC[C@H]1OC(=O)[C@@](C)(F)C(=O)[C@H](C)[C@@H](O[C@@H]2O[C@H](C)C[C@H](N(C)C)[C@H]2O)[C@](C)(OC)C[C@@H](C)/C(=N\OC/C=C/c2cncc(C(N)=O)c2)[C@H](C)[C@H]2OC(=O)O[C@@]21C	0.25 µg/mL	0.031 µg/mL	0.031 µg/mL (≈ 0.0384 µM)	8 µg/mL	1	32 µg/mL	0.5 µg/mL	1 µg/mL (≈ 1.24 µM)	2	> 32 µg/mL	–	16 µg/mL (≈ 19.8 µM)	2	0.062 µg/mL	> 0.5 µg/mL	>8	> 2 µg/mL	>8	256 µg/mL	> 256 µg/mL
